The source of these data is ChEMBL document CHEMBL4229446, “Development of Novel Monoamine Oxidase-B (MAO-B) Inhibitors with Reduced Blood-Brain Barrier Permeability for the Potential Management of Noncentral Nervous System (CNS) Diseases” (J Med Chem, 2018).

Format in all cases: ADME, organism-based
Data set [1] in a line: Tmax in C57BL/6 mouse plasma at 24.5 mg/kg, sc administered as single dose measured 24 hrs by UPLC-MS/MS analysis. In a few lines:
(§1)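 Plasma extracted by protein precipitation/phospholipid removal and measured by UPLC-MS/MS (MRM). Parameters by noncompartmental analysis, omitting values outside quantification limits or undetected.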

A short description of data set [2]: Tmax in C57BL/6 mouse plasma at 24.5 mg/kg, po administered as single dose measured 24 hrs by UPLC-MS/MS analysis. A digest of the protocol: as §1
Data set [3] in a line: Tmax in C57BL/6 mouse brain at 24.5 mg/kg, po administered as single dose measured 24 hrs by UPLC-MS/MS analysis. A digest of the protocol: (§2)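 Brain portion homogenised in 50 mM ammonium formate with beads, acidified organic extraction, UPLC-MS/MS. ng/g read as ng/mL. Noncompartmental analysis; values above or below quantification limit, or undetected, excluded.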
A short description of data set [4]: AUClast in C57BL/6 mouse plasma at 24.5 mg/kg, iv administered as single dose measured 24 hrs by UPLC-MS/MS analysis. Set-up: dose 24.5 mg/kg, time 0 - last, route intravenous. A digest of the protocol:
(§3)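 21 animals dosed at 0 min, 3 sacrificed at each of 0, 5, 15, 30 min, 1, 4 and 24 h. Plasma was extracted by protein precipitation with phospholipid removal. Brain was weighed, bead-homogenised in 50 mM ammonium formate and extracted in acidified organic solvent. Quantified by UPLC-MS/MS (MRM). Brain ng/g taken as ng/mL. Parameters came from noncompartmental analysis. Kp = AUClast brain/plasma.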

Data set [5] is described as follows: Tmax in C57BL/6 mouse plasma at 24.5 mg/kg, iv administered as single dose measured 24 hrs by UPLC-MS/MS analysis. A digest of the protocol:
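Plasma cleaned by protein precipitation with phospholipid removal, then UPLC-MS/MS in MRM mode. Tmax obtained by noncompartmental analysis.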

A short description of data set [6]: Apparent half-life of the terminal disposition phase in C57BL/6 mouse plasma at 24.5 mg/kg, iv administered as single dose measured 24 hrs by UPLC-MS/MS analysis. As to conditions: read-out: t1/2 lambda z (converted). A digest of the protocol: as §3
A short description of data set [7]: Cmax in C57BL/6 mouse brain at 24.5 mg/kg, iv administered as single dose measured 24 hrs by UPLC-MS/MS analysis. Set-up: dose 24.5 mg/kg, route intravenous. In a few lines:
as §3

Data set [8] is described as follows: Ratio of AUClast in brain to plasma in C57BL/6 mouse at 24.5 mg/kg, sc administered as single dose measured 24 hrs by UPLC-MS/MS analysis. In a few lines: (§4)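 15 animals dosed, 3 sacrificed at each of 1, 2, 4, 6 and 24 h. Plasma and brain homogenate were extracted and quantified by UPLC-MS/MS. Parameters came from noncompartmental analysis. Values above or below the limit of quantification, or undetected, were omitted. Kp = AUClast brain/plasma.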

The nature of data set [9]: Apparent half-life of the terminal disposition phase in C57BL/6 mouse plasma at 24.5 mg/kg, po administered as single dose measured 24 hrs by UPLC-MS/MS analysis. Conditions: read-out: t1/2 lambda z (converted). In a few lines:
as §4

Data set [10] in a line: Tmax in C57BL/6 mouse brain at 24.5 mg/kg, sc administered as single dose measured 24 hrs by UPLC-MS/MS analysis. In a few lines: as §2
Data set [11] can be described thus: Ratio of AUClast in brain to plasma in C57BL/6 mouse at 24.5 mg/kg, iv administered as single dose measured 24 hrs by UPLC-MS/MS analysis. In a few lines:
as §3

Data set [12] in a line: Apparent half-life of the terminal disposition phase in C57BL/6 mouse plasma at 24.5 mg/kg, sc administered as single dose measured 24 hrs by UPLC-MS/MS analysis. Conditions: read-out: t1/2 lambda z (converted). A digest of the protocol: as §4
Data set [13] in a line: AUClast in C57BL/6 mouse brain at 24.5 mg/kg, sc administered as single dose measured 24 hrs by UPLC-MS/MS analysis. Set-up: dose 24.5 mg/kg, time 0 - last, route subcutaneous. In a few lines:
as §4

Data set [14] can be described thus: AUClast in C57BL/6 mouse plasma at 23.4 mg/kg, iv administered as single dose measured 24 hrs by UPLC-MS/MS analysis. Set-up: dose 23.4 mg/kg, time 0 - last, route intravenous. A digest of the protocol:
(§5)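 21 animals dosed at 0 min, 3 killed per time point (0, 5, 15, 30 min, 1, 4, 24 h). Plasma extracted by protein precipitation/phospholipid removal. Brain homogenized in 50 mM ammonium formate, then extracted in acidified organic solvent. Both quantified by UPLC-MS/MS (MRM), brain ng/g taken as ng/mL. Noncompartmental analysis. Kp = AUClast brain/plasma.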

Data set [15] can be described thus: AUClast in C57BL/6 mouse brain at 23.4 mg/kg, po administered as single dose measured 24 hrs by UPLC-MS/MS analysis. Also on record: dose 23.4 mg/kg, route oral, time 0 - last. In a few lines: (§6)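 15 animals dosed, 3 killed at each of 1, 2, 4, 6 and 24 h. Plasma and brain homogenate (ammonium formate, acidified organic extraction) assayed by UPLC-MS/MS, brain ng/g taken as ng/mL. Noncompartmental parameters exclude values above/below quantification limit or undetected. Kp = AUClast brain/plasma.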

Data set [16] in a line: Apparent half-life of the terminal disposition phase in C57BL/6 mouse plasma at 23.4 mg/kg, iv administered as single dose measured 24 hrs by UPLC-MS/MS analysis. As to conditions: read-out: t1/2 lambda z (converted). A digest of the protocol:
as §5

Data set [17] in a line: Cmax in C57BL/6 mouse plasma at 23.4 mg/kg, sc administered as single dose measured 24 hrs by UPLC-MS/MS analysis. Set-up: dose 23.4 mg/kg, route subcutaneous. A digest of the protocol:
as §6

Data set [18] in a line: Tmax in C57BL/6 mouse plasma at 23.4 mg/kg, sc administered as single dose measured 24 hrs by UPLC-MS/MS analysis. A digest of the protocol:
as §6

Data set [19] can be described thus: Tmax in C57BL/6 mouse plasma at 23.4 mg/kg, po administered as single dose measured 24 hrs by UPLC-MS/MS analysis. A digest of the protocol: as §6
Data set [20] is described as follows: Ratio of AUClast in brain to plasma in C57BL/6 mouse at 23.4 mg/kg, sc administered as single dose measured 24 hrs by UPLC-MS/MS analysis. A digest of the protocol:
as §6

Data set [21] is described as follows: AUClast in C57BL/6 mouse plasma at 23.4 mg/kg, sc administered as single dose measured 24 hrs by UPLC-MS/MS analysis. Also on record: dose 23.4 mg/kg, time 0 - last, route subcutaneous. In a few lines: as §6
A short description of data set [22]: Ratio of AUClast in brain to plasma in C57BL/6 mouse at 23.4 mg/kg, iv administered as single dose measured 24 hrs by UPLC-MS/MS analysis. In a few lines: as §5
A short description of data set [23]: Tmax in C57BL/6 mouse brain at 23.4 mg/kg, iv administered as single dose measured 24 hrs by UPLC-MS/MS analysis. In a few lines:
as §5

Data set [24] in a line: Apparent half-life of the terminal disposition phase in C57BL/6 mouse brain at 23.4 mg/kg, sc administered as single dose measured 24 hrs by UPLC-MS/MS analysis. Conditions: read-out: t1/2 lambda z (converted). A digest of the protocol:
as §6

The nature of data set [25]: Tmax in C57BL/6 mouse brain at 23.4 mg/kg, sc administered as single dose measured 24 hrs by UPLC-MS/MS analysis. In a few lines: as §6
Data set [26] can be described thus: AUClast in C57BL/6 mouse plasma at 23.4 mg/kg, po administered as single dose measured 24 hrs by UPLC-MS/MS analysis. Also on record: dose 23.4 mg/kg, time 0 - last, route oral. A digest of the protocol:
as §6

Data set [27] in a line: Cmax in C57BL/6 mouse brain at 23.4 mg/kg, sc administered as single dose measured 24 hrs by UPLC-MS/MS analysis. Also on record: dose 23.4 mg/kg, route subcutaneous. A digest of the protocol: as §6
Data set [28] is described as follows: Apparent half-life of the terminal disposition phase in C57BL/6 mouse brain at 23.4 mg/kg, iv administered as single dose measured 24 hrs by UPLC-MS/MS analysis. Conditions: read-out: t1/2 lambda z (converted). A digest of the protocol:
as §5

Each structure is given as a SMILES string.

In the case of `C[C@H](Cc1ccc(OCc2ccc(Br)c(Cl)c2)cc1)N(C)CC(=O)O`, the Tmax was determined as 2 h in data set [1]; 1 h in data set [2]; 6 h in data set [3]; 5 min in data set [5]; 6 h in data set [10]. Also, the figures for the AUC(0-t) at 24 h in data set [4] and in data set [13] were 94800 ng·h/mL and 12900 ng·h/mL, respectively. Moreover, the values for the half-life in data set [6], in data set [9] and in data set [12] were 3.93 h, 3.59 h and 4.81 h, respectively. In addition, the peak level in [7] (Cmax) was 653 ng/mL. Besides, the Kp at 24 h stood at 0.19 in [8] and 0.11 in [11].
On to `CN(CC(=O)O)[C@H](CC#N)Cc1ccc(OCc2ccc(Cl)c(Cl)c2)cc1`, for which the AUC(0-t) at 24 h in data set [14] is 39100 ng·h/mL; in data set [15], 116 ng·h/mL; in data set [21], 35100 ng·h/mL; in [26] it was 73000 ng·h/mL. Also, the half-life in data set [16] was 0.74 h; in [24] it was 1.07 h; in [28], 0.65 h. The Cmax in [17] was 13300 ng/mL; in data set [27], 91.3 ng/mL. Further, the Tmax is 1 h in data set [18], 1 h in data set [19], 5 min in [23] and 1 h in data set [25]. Also, the Kp at 24 h amounted to 0.005 in [20] and 0.004 in data set [22].

By Tmax is commonly meant the time at which the peak concentration occurs. By AUC(0-t) is commonly meant exposure summed from dosing to a finite time, without extrapolation to infinity. Broadly, the Cmax is the peak of the concentration-time curve. Usually Kp stands for the ratio of the level in a tissue or fluid to that in plasma or blood.
